In ChEMBL document CHEMBL2311311, “Synthesis and in vitro activity of 1,2,4-triazole-ciprofloxacin hybrids against drug-susceptible and drug-resistant bacteria” (Eur J Med Chem, 2013):
≈ marks a conversion by molar mass, not a printed value.

Assays:
Format in all cases: functional
Micrococcus luteus = assay: Antimicrobial activity against Micrococcus luteus ATCC 10240 by broth microdilution method
Summary of the method: (§1)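 Inocula were saline (0.85% NaCl) suspensions at 0.5 McFarland (150 × 10⁶ CFU/mL). Compounds were first screened by agar dilution on Mueller-Hinton agar, and active ones then went to broth microdilution. MIC is the lowest concentration inhibiting growth. The negative control was medium containing DMSO at the final concentration, without compound.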

Bacillus cereus = assay: Antimicrobial activity against Bacillus cereus ATCC 10876 by broth microdilution method; summary of the method: as §1
Bacillus subtilis = assay: Antimicrobial activity against Bacillus subtilis ATCC 6633 by broth microdilution method; summary of the method: as §1
[1] = tested on: Staphylococcus epidermidis; assay: Antimicrobial activity against Staphylococcus epidermidis ATCC 12228 by broth microdilution method; summary of the method: as §1
Staphylococcus aureus [2] = assay: Antimicrobial activity against Staphylococcus aureus ATCC 25923 by broth microdilution method; summary of the method: as §1
Staphylococcus aureus [3] = assay: Ratio of MBC to MIC for methicillin-resistant Staphylococcus aureus 14001 by broth microdilution method
Summary of the method: (§2)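 Inoculum in sterile saline (0.85% NaCl), adjusted to 0.5 McFarland (150 × 10⁶ CFU/mL). Compounds first screened by agar dilution on Mueller-Hinton agar, then titrated by broth microdilution. Medium with DMSO at the final concentration and no compound served as negative control. MIC is the lowest concentration inhibiting growth. MBC is the lowest concentration giving >99.9% reduction in CFU of the initial inoculum.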

Staphylococcus aureus [4] = assay: Antimicrobial activity against methicillin-resistant Staphylococcus aureus 14001 by broth microdilution method; summary of the method: as §2
Proteus mirabilis = assay: Antimicrobial activity against Proteus mirabilis ATCC 12453 by broth microdilution method; summary of the method: as §1
Pseudomonas aeruginosa = assay: Antimicrobial activity against Pseudomonas aeruginosa ATCC 9027 by broth microdilution method; summary of the method: as §1
Escherichia coli = assay: Antimicrobial activity against Escherichia coli ATCC 25922 by broth microdilution method; summary of the method: as §1

SMILES	MIC (Micrococcus luteus)	MIC (Bacillus cereus)	MIC (Bacillus subtilis)	MIC [1]	MIC (Staphylococcus aureus [2])	Ratio (Staphylococcus aureus [3])	MBC (Staphylococcus aureus [4])	MIC (Staphylococcus aureus [4])	MIC (Proteus mirabilis)	MIC (Pseudomonas aeruginosa)	MIC (Escherichia coli)
CCCCn1c(-c2cccc(Cl)c2)nn(CN2CCN(c3cc4c(cc3F)c(=O)c(C(=O)O)cn4C3CC3)CC2)c1=S	6.4 µM (≈ 3.91 µg/mL)	0.39 µM (≈ 0.238 µg/mL)	0.2 µM (≈ 0.122 µg/mL)	1.6 µM (≈ 0.978 µg/mL)	3.19 µM (≈ 1.95 µg/mL)	1	1.6 µM (≈ 0.978 µg/mL)	1.6 µM (≈ 0.978 µg/mL)	0.098 µM (≈ 0.0599 µg/mL)	0.8 µM (≈ 0.489 µg/mL)	0.098 µM (≈ 0.0599 µg/mL)
CCCCCCn1c(-c2cccc(Cl)c2)nn(CN2CCN(c3cc4c(cc3F)c(=O)c(C(=O)O)cn4C3CC3)CC2)c1=S	3.05 µM (≈ 1.95 µg/mL)	0.77 µM (≈ 0.492 µg/mL)	0.19 µM (≈ 0.121 µg/mL)	1.53 µM (≈ 0.978 µg/mL)	1.53 µM (≈ 0.978 µg/mL)	2	3.05 µM (≈ 1.95 µg/mL)	1.53 µM (≈ 0.978 µg/mL)	0.19 µM (≈ 0.121 µg/mL)	0.77 µM (≈ 0.492 µg/mL)	0.047 µM (≈ 0.03 µg/mL)
O=C(O)c1cn(C2CC2)c2cc(N3CCN(Cn4ncn(-c5cccc(I)c5)c4=S)CC3)c(F)cc2c1=O	24.2 µM (≈ 15.6 µg/mL)	3.02 µM (≈ 1.95 µg/mL)	0.37 µM (≈ 0.239 µg/mL)	6.05 µM (≈ 3.91 µg/mL)	12.1 µM (≈ 7.81 µg/mL)	2	12.1 µM (≈ 7.81 µg/mL)	6.05 µM (≈ 3.91 µg/mL)	0.18 µM (≈ 0.116 µg/mL)	1.52 µM (≈ 0.983 µg/mL)	0.093 µM (≈ 0.0601 µg/mL)
Cc1nn(CN2CCN(c3cc4c(cc3F)c(=O)c(C(=O)O)cn4C3CC3)CC2)c(=S)n1-c1cccc(I)c1	94.6 µM (≈ 62.5 µg/mL)	1.48 µM (≈ 0.978 µg/mL)	1.48 µM (≈ 0.978 µg/mL)	23.7 µM (≈ 15.6 µg/mL)	23.7 µM (≈ 15.6 µg/mL)	1	23.7 µM (≈ 15.6 µg/mL)	23.7 µM (≈ 15.6 µg/mL)	0.74 µM (≈ 0.489 µg/mL)	2.95 µM (≈ 1.95 µg/mL)	0.36 µM (≈ 0.238 µg/mL)
CCCc1nn(CN2CCN(c3cc4c(cc3F)c(=O)c(C(=O)O)cn4C3CC3)CC2)c(=S)n1-c1cccc(I)c1	182 µM (≈ 125 µg/mL)	22.7 µM (≈ 15.6 µg/mL)	5.68 µM (≈ 3.91 µg/mL)	90.8 µM (≈ 62.5 µg/mL)	90.8 µM (≈ 62.5 µg/mL)	1	182 µM (≈ 125 µg/mL)	182 µM (≈ 125 µg/mL)	2.83 µM (≈ 1.95 µg/mL)	22.7 µM (≈ 15.6 µg/mL)	0.71 µM (≈ 0.489 µg/mL)
O=C(O)c1cn(C2CC2)c2cc(N3CCN(Cn4nc(-c5cccc(Cl)c5)n(-c5ccc(Br)cc5)c4=S)CC3)c(F)cc2c1=O	10.1 µM (≈ 7.17 µg/mL)	1.38 µM (≈ 0.98 µg/mL)	0.34 µM (≈ 0.241 µg/mL)	5.51 µM (≈ 3.91 µg/mL)	5.51 µM (≈ 3.91 µg/mL)	2	5.51 µM (≈ 3.91 µg/mL)	2.76 µM (≈ 1.96 µg/mL)	0.17 µM (≈ 0.121 µg/mL)	1.38 µM (≈ 0.98 µg/mL)	0.084 µM (≈ 0.0596 µg/mL)
O=C(O)c1cn(C2CC2)c2cc(N3CCN(Cn4nc(-c5cccc(Cl)c5)n(-c5cccc(I)c5)c4=S)CC3)c(F)cc2c1=O	2.58 µM (≈ 1.95 µg/mL)	0.16 µM (≈ 0.121 µg/mL)	0.04 µM (≈ 0.0303 µg/mL)	1.29 µM (≈ 0.977 µg/mL)	1.29 µM (≈ 0.977 µg/mL)	8	5.16 µM (≈ 3.91 µg/mL)	0.64 µM (≈ 0.484 µg/mL)	0.04 µM (≈ 0.0303 µg/mL)	0.16 µM (≈ 0.121 µg/mL)	0.02 µM (≈ 0.0151 µg/mL)
O=C(O)c1cn(C2CC2)c2cc(N3CCN(Cn4nc(-c5cccc(Cl)c5)n(-c5ccc(I)cc5)c4=S)CC3)c(F)cc2c1=O	10.3 µM (≈ 7.8 µg/mL)	1.29 µM (≈ 0.977 µg/mL)	0.32 µM (≈ 0.242 µg/mL)	5.16 µM (≈ 3.91 µg/mL)	5.16 µM (≈ 3.91 µg/mL)	2	5.16 µM (≈ 3.91 µg/mL)	2.58 µM (≈ 1.95 µg/mL)	0.16 µM (≈ 0.121 µg/mL)	1.29 µM (≈ 0.977 µg/mL)	0.08 µM (≈ 0.0606 µg/mL)
O=C(O)c1cn(C2CC2)c2cc(N3CCN(Cn4nc(-c5cccc(Cl)c5)n(-c5ccc(F)cc5F)c4=S)CC3)c(F)cc2c1=O	2.92 µM (≈ 1.95 µg/mL)	0.18 µM (≈ 0.12 µg/mL)	0.09 µM (≈ 0.06 µg/mL)	0.73 µM (≈ 0.487 µg/mL)	0.73 µM (≈ 0.487 µg/mL)	1	0.73 µM (≈ 0.487 µg/mL)	0.73 µM (≈ 0.487 µg/mL)	0.022 µM (≈ 0.0147 µg/mL)	0.36 µM (≈ 0.24 µg/mL)	0.022 µM (≈ 0.0147 µg/mL)
O=C(O)c1cn(C2CC2)c2cc(N3CCN(Cn4nc(-c5cccc(Cl)c5)n(-c5ccc(Cl)cc5Cl)c4=S)CC3)c(F)cc2c1=O	2.78 µM (≈ 1.95 µg/mL)	0.17 µM (≈ 0.119 µg/mL)	0.043 µM (≈ 0.0301 µg/mL)	0.7 µM (≈ 0.49 µg/mL)	1.4 µM (≈ 0.98 µg/mL)	64	44.6 µM (≈ 31.2 µg/mL)	0.7 µM (≈ 0.49 µg/mL)	0.043 µM (≈ 0.0301 µg/mL)	0.17 µM (≈ 0.119 µg/mL)	0.043 µM (≈ 0.0301 µg/mL)
O=C(O)c1cn(C2CC2)c2cc(N3CCN(Cn4nc(-c5cccc(Cl)c5)n(-c5cc(Cl)cc(Cl)c5)c4=S)CC3)c(F)cc2c1=O	44.6 µM (≈ 31.2 µg/mL)	5.58 µM (≈ 3.91 µg/mL)	1.4 µM (≈ 0.98 µg/mL)	22.3 µM (≈ 15.6 µg/mL)	22.3 µM (≈ 15.6 µg/mL)	2	44.6 µM (≈ 31.2 µg/mL)	22.3 µM (≈ 15.6 µg/mL)	0.7 µM (≈ 0.49 µg/mL)	11.2 µM (≈ 7.81 µg/mL)	0.7 µM (≈ 0.49 µg/mL)
Cn1c(-c2cccc(Cl)c2)nn(CN2CCN(c3cc4c(cc3F)c(=O)c(C(=O)O)cn4C3CC3)CC2)c1=S	1.72 µM (≈ 0.979 µg/mL)	0.21 µM (≈ 0.12 µg/mL)	0.053 µM (≈ 0.0302 µg/mL)	0.86 µM (≈ 0.489 µg/mL)	0.86 µM (≈ 0.489 µg/mL)	2	0.86 µM (≈ 0.489 µg/mL)	0.42 µM (≈ 0.239 µg/mL)	0.053 µM (≈ 0.0302 µg/mL)	0.1 µM (≈ 0.0569 µg/mL)	0.053 µM (≈ 0.0302 µg/mL)
CN[C@H](CC(C)C)C(=O)N[C@H]1C(=O)N[C@@H](CC(N)=O)C(=O)N[C@H]2C(=O)N[C@H]3C(=O)N[C@H](C(=O)N[C@H](C(=O)O)c4cc(O)cc(O)c4-c4cc3ccc4O)[C@H](O)c3ccc(c(Cl)c3)Oc3cc2cc(c3O[C@@H]2O[C@H](CO)[C@@H](O)[C@H](O)[C@H]2O[C@H]2C[C@](C)(N)[C@H](O)[C@H](C)O2)Oc2ccc(cc2Cl)[C@H]1O [VANCOMYCIN]							2.7 µM (≈ 3.91 µg/mL)	0.68 µM (≈ 0.986 µg/mL)			
